Measurements published in ChEMBL document CHEMBL1795311, “Synthesis, antiproliferative activity, and mechanism of action of a series of 2-{[(2E)-3-phenylprop-2-enoyl]amino}benzamides” (Eur J Med Chem, 2011).

Tests used:
[1] = system: K562; assay: Antiproliferative activity against human K562 cells at 10 uM after 48 hrs by trypan blue assay; assay type: functional; details: K562, 48 h, read-out: GI
[2] = system: K562; assay: Growth inhibition of human K562 cells after 48 hrs by trypan blue assay; assay type: functional, cell-based; details: K562, 48 h
[3] = system: CCRF-CEM; assay: Growth inhibition of human CCRF-CEM cells after 48 hrs by SRB assay; assay type: functional
Method in brief: (§1)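 NCI DTP panel cells grown in RPMI 1640 with 5% FBS and 2 mM L-glutamine, preincubated 24 h, then given five concentrations (10-fold or ½-log dilutions from DMSO stock) for 48 h at 37 °C. Cells fixed with TCA, stained with SRB, absorbance read at 515 nm, with time-zero plates as reference.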

[4] = system: HL-60; assay: Growth inhibition of human HL60 cells after 48 hrs by SRB assay; assay type: functional; details: HL-60, 48 h; method in brief: as §1
[5] = system: K562; assay: Growth inhibition of human K562 cells after 48 hrs by SRB assay; assay type: functional; details: K562, 48 h; method in brief: as §1
[6] = system: MOLT-4; assay: Growth inhibition of human MOLT4 cells after 48 hrs by SRB assay; assay type: functional; details: MOLT-4, 48 h; method in brief: as §1
[7] = system: RPMI-8226; assay: Growth inhibition of human RPMI8226 cells after 48 hrs by SRB assay; assay type: functional; details: RPMI-8226, 48 h; method in brief: as §1
[8] = system: A549; assay: Growth inhibition of human A549 cells after 48 hrs by SRB assay; assay type: functional; details: A549, 48 h; method in brief: as §1
[9] = system: EKVX; assay: Growth inhibition of human EKVX cells after 48 hrs by SRB assay; assay type: functional; method in brief: as §1
[10] = system: HOP-92; assay: Growth inhibition of human HOP92 cells after 48 hrs by SRB assay; assay type: functional; details: HOP-92, 48 h; method in brief: as §1
[11] = system: NCI-H226; assay: Growth inhibition of human NCI-H226 cells after 48 hrs by SRB assay; assay type: functional; details: NCI-H226, 48 h; method in brief: as §1
[12] = system: NCI-H460; assay: Growth inhibition of human NCI-H460 cells after 48 hrs by SRB assay; assay type: functional; details: NCI-H460, 48 h; method in brief: as §1
[13] = system: NCI-H522; assay: Growth inhibition of human NCI-H522 cells after 48 hrs by SRB assay; assay type: functional; details: NCI-H522, 48 h; method in brief: as §1
[14] = system: COLO 205; assay: Growth inhibition of human COLO205 cells after 48 hrs by SRB assay; assay type: functional; details: COLO 205, 48 h; method in brief: as §1
[15] = system: HCC 2998; assay: Growth inhibition of human HCC2998 cells after 48 hrs by SRB assay; assay type: functional; details: HCC 2998, 48 h; method in brief: as §1
[16] = system: HCT-116; assay: Growth inhibition of human HCT116 cells after 48 hrs by SRB assay; assay type: functional; details: HCT-116, 48 h; method in brief: as §1
[17] = system: HCT-15; assay: Growth inhibition of human HCT15 cells after 48 hrs by SRB assay; assay type: functional; details: HCT-15, 48 h; method in brief: as §1
[18] = system: HT-29; assay: Growth inhibition of human HT-29 cells after 48 hrs by SRB assay; assay type: functional; details: HT-29, 48 h; method in brief: as §1
[19] = system: KM12; assay: Growth inhibition of human KM12 cells after 48 hrs by SRB assay; assay type: functional; details: KM12, 48 h; method in brief: as §1
[20] = system: SW-620; assay: Growth inhibition of human SW620 cells after 48 hrs by SRB assay; assay type: functional; details: SW-620, 48 h
Method in brief: (§2)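 Run by the NCI Developmental Therapeutics Program: cells in RPMI 1640 with 5% FBS and 2 mM L-glutamine, plated at 5000–40,000 cells/well and grown 24 h before dosing. Drug (DMSO stock) given at five concentrations for 48 h at 37 °C, 5% CO2. Adherent cells fixed with cold TCA, stained with 0.4% SRB and read at 515 nm. GI50, TGI and LC50 taken from the time-zero, control and treated absorbances.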

[21] = system: SF-295; assay: Growth inhibition of human SF295 cells after 48 hrs by SRB assay; assay type: functional; details: SF-295, 48 h; method in brief: as §1
[22] = system: SF-539; assay: Growth inhibition of human SF539 cells after 48 hrs by SRB assay; assay type: functional; details: SF-539, 48 h; method in brief: as §1
[23] = system: SNB-19; assay: Growth inhibition of human SNB19 cells after 48 hrs by SRB assay; assay type: functional; details: SNB-19, 48 h; method in brief: as §2
[24] = system: U-251; assay: Growth inhibition of human U251 cells after 48 hrs by SRB assay; assay type: functional; details: U-251, 48 h; method in brief: as §2
[25] = system: LOX IMVI; assay: Growth inhibition of human LOXIMVI cells after 48 hrs by SRB assay; assay type: functional; method in brief: as §1
[26] = system: Malme-3M; assay: Growth inhibition of human MALME-3M cells after 48 hrs by SRB assay; assay type: functional; method in brief: as §1
[27] = system: M14; assay: Growth inhibition of human M14 cells after 48 hrs by SRB assay; assay type: functional; details: M14, 48 h; method in brief: as §1
[28] = system: SK-MEL-2; assay: Growth inhibition of human SK-MEL-2 cells after 48 hrs by SRB assay; assay type: functional; details: SK-MEL-2, 48 h; method in brief: as §2
[29] = system: SK-MEL-28; assay: Growth inhibition of human SK-MEL-28 cells after 48 hrs by SRB assay; assay type: functional; details: SK-MEL-28, 48 h; method in brief: as §2
[30] = system: SK-MEL-5; assay: Growth inhibition of human SK-MEL-5 cells after 48 hrs by SRB assay; assay type: functional; details: SK-MEL-5, 48 h; method in brief: as §2
[31] = system: UACC-257; assay: Growth inhibition of human UACC257 cells after 48 hrs by SRB assay; assay type: functional; details: UACC-257, 48 h; method in brief: as §2
[32] = system: UACC-62; assay: Growth inhibition of human UACC62 cells after 48 hrs by SRB assay; assay type: functional; details: UACC-62, 48 h; method in brief: as §2
[33] = system: OVCAR-4; assay: Growth inhibition of human OVCAR4 cells after 48 hrs by SRB assay; assay type: functional; details: OVCAR-4, 48 h; method in brief: as §1
[34] = system: OVCAR-5; assay: Growth inhibition of human OVCAR5 cells after 48 hrs by SRB assay; assay type: functional; details: OVCAR-5, 48 h; method in brief: as §1
[35] = system: 786-0; assay: Growth inhibition of human 786-0 cells after 48 hrs by SRB assay; assay type: functional; details: 786-0, 48 h; method in brief: as §1
[36] = system: CAKI-1; assay: Growth inhibition of human Caki1 cells after 48 hrs by SRB assay; assay type: functional; details: CAKI-1, 48 h; method in brief: as §1
[37] = system: RXF 393; assay: Growth inhibition of human RXF393 cells after 48 hrs by SRB assay; assay type: functional; details: RXF 393, 48 h; method in brief: as §1
[38] = system: SN12C; assay: Growth inhibition of human SN12C cells after 48 hrs by SRB assay; assay type: functional; method in brief: as §2
[39] = system: TK-10; assay: Growth inhibition of human TK10 cells after 48 hrs by SRB assay; assay type: functional; details: TK-10, 48 h; method in brief: as §2
[40] = system: UO-31; assay: Growth inhibition of human UO31 cells after 48 hrs by SRB assay; assay type: functional; details: UO-31, 48 h; method in brief: as §2
[41] = system: PC-3; assay: Growth inhibition of human PC3 cells after 48 hrs by SRB assay; assay type: functional; details: PC-3, 48 h; method in brief: as §1
[42] = system: DU-145; assay: Growth inhibition of human DU145 cells after 48 hrs by SRB assay; assay type: functional; details: DU-145, 48 h; method in brief: as §1
[43] = system: MCF7; assay: Growth inhibition of human MCF7 cells after 48 hrs by SRB assay; assay type: functional; details: MCF7, 48 h; method in brief: as §1
[44] = system: MDA-MB-231; assay: Growth inhibition of human MDA-MB-231 cells after 48 hrs by SRB assay; assay type: functional; details: MDA-MB-231, 48 h; method in brief: as §1
[45] = Growth inhibition of human Hs 578T cells after 48 hrs by SRB assay; assay type: functional; method in brief: as §1
[46] = system: BT-549; assay: Growth inhibition of human BT549 cells after 48 hrs by SRB assay; assay type: functional; details: BT-549, 48 h; method in brief: as §1

Work on `NC(=O)c1cc(I)ccc1NC(=O)/C=C/c1ccccc1` yielded an inhibition of growth at 10 µM [1] of 74.5%, an IC50 [2] of 570 nM and a GI50 [3] of 341 nM. For the same compound, the GI50 [4] was 54.2 nM, the GI50 [5] was 920 nM and the GI50 [6] was 202 nM. The GI50 [7] was 347 nM, the GI50 [8] was 2650 nM and the GI50 [9] was 734 nM. It also gave a GI50 [10] of 21200 nM, a GI50 [11] of 1090 nM and a GI50 [12] of 453 nM. It also gave a GI50 [13] of 303 nM, a GI50 [14] of 343 nM and a GI50 [15] of 1250 nM. It also gave a GI50 [16] of 430 nM, a GI50 [17] of 586 nM and a GI50 [18] of 367 nM. It also gave a GI50 [19] of 499 nM, a GI50 [20] of 541 nM and a GI50 [21] of 350 nM. It also gave a GI50 [22] of 445 nM, a GI50 [23] of 586 nM and a GI50 [24] of 501 nM. For the same compound, the GI50 [25] was 3750 nM, the GI50 [26] was 1600 nM and the GI50 [27] was 429 nM. The GI50 [28] was 1400 nM, the GI50 [29] was 2510 nM and the GI50 [30] was 383 nM. The GI50 [31] was 14300 nM, the GI50 [32] was 632 nM and the GI50 [33] was 1840 nM. For the same compound, the GI50 [34] was 3520 nM, the GI50 [35] was 1430 nM and the GI50 [36] was 648 nM. The GI50 [37] was 3020 nM, the GI50 [38] was 635 nM and the GI50 [39] was 3150 nM. The GI50 [40] was 3530 nM, the GI50 [41] was 628 nM and the GI50 [42] was 477 nM. It also gave a GI50 [43] of 450 nM, a GI50 [44] of 596 nM and a GI50 [45] of 375 nM. For the same compound, the GI50 [46] was 9470 nM.

`NC(=O)c1cc(Cl)ccc1NC(=O)/C=C/c1ccccc1` showed an inhibition of growth at 10 µM [1] of 64%, an IC50 [2] of 2500 nM and a GI50 [3] of 2960 nM. For the same compound, the GI50 [4] was 1420 nM, the GI50 [5] was 845 nM and the GI50 [6] was 3950 nM. For the same compound, the GI50 [7] was 2790 nM, the GI50 [8] was 3770 nM and the GI50 [9] was 2830 nM. It also gave a GI50 [10] of 2870 nM, a GI50 [11] of 3000 nM and a GI50 [12] of 1760 nM. The GI50 [13] was 2080 nM, the GI50 [14] was 1680 nM and the GI50 [15] was 487 nM. It also gave a GI50 [16] of 1980 nM, a GI50 [17] of 2130 nM and a GI50 [18] of 1940 nM. For the same compound, the GI50 [19] was 1690 nM, the GI50 [20] was 1990 nM and the GI50 [21] was 1400 nM. The GI50 [22] was 2050 nM, the GI50 [23] was 3180 nM and the GI50 [24] was 2140 nM. The GI50 [25] was 4330 nM, the GI50 [26] was 2680 nM and the GI50 [27] was 1710 nM. It also gave a GI50 [28] of 2750 nM, a GI50 [29] of 2880 nM and a GI50 [30] of 373 nM. The GI50 [31] was 15100 nM, the GI50 [32] was 2520 nM and the GI50 [33] was 2770 nM. The GI50 [34] was 2740 nM, the GI50 [35] was 2320 nM and the GI50 [36] was 263 nM. For the same compound, the GI50 [37] was 1710 nM, the GI50 [38] was 3960 nM and the GI50 [39] was 5510 nM. It also gave a GI50 [40] of 3570 nM, a GI50 [41] of 3150 nM and a GI50 [42] of 2160 nM. The GI50 [43] was 1740 nM, the GI50 [44] was 2480 nM and the GI50 [45] was 2040 nM. The GI50 [46] was 3190 nM.
